Assay results: ChEMBL document CHEMBL4184173, “Synthesis and in vitro evaluations of 6-(hetero)-aryl-imidazo[1,2-b]pyridazine-3-sulfonamide's as an inhibitor of TNF-α production” (Bioorg Med Chem Lett, 2018)

The compounds below were run on PBMC (assay: Cytotoxicity against human PBMC by MTS assay).
Assay type: cell-based
In short: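 Cells from the LPS-stimulated hPBMC assay were given MTS-[…] reagent and incubated 5-6 h until absorbance reached 0.5. Read at 490 nm. Percent cytotoxicity was calculated from mean absorbance relative to the 0.5% DMSO vehicle control.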
`CS(=O)(=O)c1ccc(-c2ccc3ncc(S(=O)(=O)N4CCC(C#N)(c5ccccc5)CC4)n3n2)cc1` gave an IC50 of over 30 µM.
In the case of `N#CC1(c2ccccc2)CCN(S(=O)(=O)c2cnc3ccc(Cl)nn23)CC1`, the IC50 is reported as over 30 µM.
`O=S(=O)(c1cnc2ccc(-c3cncc(F)c3)nn12)N1CCN(c2ccccn2)CC1` gave an IC50 of over 30 µM.
Compound `CS(=O)(=O)c1ccc(-c2ccc3ncc(S(=O)(=O)NCC4CCCO4)n3n2)cc1` (centres undefined) has an IC50 of over 30 µM.
With `O=S(=O)(NCC1CCCO1)c1cnc2ccc(-c3cncc(C(F)(F)F)c3)nn12` (centres undefined) the IC50 was over 30 µM.
For `COc1cccc(CNS(=O)(=O)c2cnc3ccc(-c4cncc(C(F)(F)F)c4)nn23)c1`, the IC50 was over 30 µM.
Work on `COc1cccc(CNS(=O)(=O)c2cnc3ccc(-c4ccc(OC)nc4)nn23)c1` yielded an IC50 of over 30 µM.
In the case of `O=S(=O)(c1cnc2ccc(-c3cccnc3)nn12)N1CCN(c2ccccn2)CC1`, the IC50 is reported as over 30 µM.
Work on `O=S(=O)(NCC1CCCO1)c1cnc2ccc(-c3cccnc3)nn12` (centres undefined) yielded an IC50 of over 30 µM.
`N#CC1(c2ccccc2)CCN(S(=O)(=O)c2cnc3ccc(-c4cncc(F)c4)nn23)CC1` showed an IC50 of over 30 µM.
Compound `O=S(=O)(NCC1CCCO1)c1cnc2ccc(-c3cncc(F)c3)nn12` (centres undefined) has an IC50 of over 30 µM.
Compound `NS(=O)(=O)c1cnc2ccc(Cl)nn12` has an IC50 of over 30 µM.
With `N#CC1(c2ccccc2)CCN(S(=O)(=O)c2cnc3ccc(-c4cccnc4)nn23)CC1` the IC50 was over 30 µM.
`O=S(=O)(c1cnc2ccc(Cl)nn12)N1CCN(c2ccccc2)CC1` was tested, and the IC50 was over 30 µM.
With `O=S(=O)(c1cnc2ccc(Cl)nn12)N1CCN(Cc2ccccc2)CC1` the IC50 was over 30 µM.
Work on `COc1cccc(CNS(=O)(=O)c2cnc3ccc(-c4ccc(S(C)(=O)=O)cc4)nn23)c1` yielded an IC50 of over 30 µM.
For `CCN1CCN(S(=O)(=O)c2cnc3ccc(-c4ccc(OC)cc4)nn23)CC1`, the IC50 was over 30 µM.
`CCN1CCN(S(=O)(=O)c2cnc3ccc(-c4ccc(OC)nc4)nn23)CC1` was tested, and the IC50 was over 30 µM.
In the case of `O=S(=O)(c1cnc2ccc(-c3cncc(C(F)(F)F)c3)nn12)N1CCN(c2ccccn2)CC1`, the IC50 is reported as over 30 µM.
With `COc1ccc(-c2ccc3ncc(S(=O)(=O)NCC4CCCO4)n3n2)cc1` (centres undefined) the IC50 was over 30 µM.
`COc1ccc(-c2ccc3ncc(S(=O)(=O)NCC4CCCO4)n3n2)cn1` (centres undefined) gave an IC50 of over 30 µM.
For `N#CC1(c2ccccc2)CCN(S(=O)(=O)c2cnc3ccc(-c4cncc(C(F)(F)F)c4)nn23)CC1`, the IC50 was over 30 µM.
`Nc1ncc(-c2ccc3ncc(S(=O)(=O)N4CCN(c5ccccn5)CC4)n3n2)cc1C(F)(F)F` was tested, and the IC50 was over 30 µM.
Work on `CCN1CCN(S(=O)(=O)c2cnc3ccc(-c4cncc(F)c4)nn23)CC1` yielded an IC50 of over 30 µM.
`COc1cccc(CNS(=O)(=O)c2cnc3ccc(-c4cncc(F)c4)nn23)c1` gave an IC50 of over 30 µM.
`O=S(=O)(c1cnc2ccc(Cl)nn12)N1CCN(c2ccccn2)CC1` gave an IC50 of over 30 µM.
`O=S(=O)(NCC1CCCO1)c1cnc2ccc(Cl)nn12` (centres undefined) was tested, and the IC50 was over 30 µM.
In the case of `O=S(=O)(c1cnc2ccc(-c3cccnc3)nn12)N1CCN(Cc2ccccc2)CC1`, the IC50 is reported as over 30 µM.
`CCN1CCN(S(=O)(=O)c2cnc3ccc(-c4ccc(S(C)(=O)=O)cc4)nn23)CC1` showed an IC50 of over 30 µM.
`CCN1CCN(S(=O)(=O)c2cnc3ccc(-c4cncc(C(F)(F)F)c4)nn23)CC1` was tested, and the IC50 was over 30 µM.
In the case of `COc1ccc(-c2ccc3ncc(S(=O)(=O)N4CCN(c5ccccn5)CC4)n3n2)cn1`, the IC50 is reported as over 30 µM.
`COc1cccc(CNS(=O)(=O)c2cnc3ccc(-c4cccnc4)nn23)c1` gave an IC50 of over 30 µM.
`COc1ccc(-c2ccc3ncc(S(=O)(=O)N4CCC(C#N)(c5ccccc5)CC4)n3n2)cc1OC` showed an IC50 of over 30 µM.
Compound `COc1cccc(CNS(=O)(=O)c2cnc3ccc(-c4cnc(N)c(C(F)(F)F)c4)nn23)c1` has an IC50 of over 30 µM.
`CS(=O)(=O)c1ccc(-c2ccc3ncc(S(=O)(=O)N4CCN(Cc5ccccc5)CC4)n3n2)cc1` showed an IC50 of over 30 µM.
In the case of `CS(=O)(=O)c1ccc(-c2ccc3ncc(S(=O)(=O)N4CCN(c5ccccn5)CC4)n3n2)cc1`, the IC50 is reported as over 30 µM.
Work on `Nc1ncc(-c2ccc3ncc(S(N)(=O)=O)n3n2)cc1C(F)(F)F` yielded an IC50 of over 30 µM.
In the case of `CCN1CCN(S(=O)(=O)c2cnc3ccc(-c4cccnc4)nn23)CC1`, the IC50 is reported as over 30 µM.
`CCN1CCN(S(=O)(=O)c2cnc3ccc(Cl)nn23)CC1` gave an IC50 of over 30 µM.
`O=S(=O)(c1cnc2ccc(-c3cncc(F)c3)nn12)N1CCN(Cc2ccccc2)CC1` showed an IC50 of over 30 µM.
In the case of `COc1cccc(CNS(=O)(=O)c2cnc3ccc(Cl)nn23)c1`, the IC50 is reported as over 30 µM.
`COc1ccc(C2CNC(=O)C2)cc1OC1CCCC1` (centres undefined) [ROLIPRAM] showed an IC50 of over 30 µM.

Each compound was assayed on L929 (assay: Cytoprotective against human TNF-alpha-induced cell death in mouse L929 cells by MTT assay).
Assay type: functional, cell-based
`O=C1/C(=N/Nc2ccc(Cl)c([N+](=O)[O-])c2)C(c2ccccc2)NN1c1nc(-c2ccccc2)cs1` (centres undefined) was tested, and the IC50 was 9 µM.

The compounds below were run against T1, Tumor necrosis factor (Mus musculus, UniProt P06804) (assay: Inhibition of mouse recombinant TNF-alpha binding to antibody preincubated for 30 mins followed by antibody addition measured after 2 hrs by ELISA).
T1 sequence (P06804 whole entry): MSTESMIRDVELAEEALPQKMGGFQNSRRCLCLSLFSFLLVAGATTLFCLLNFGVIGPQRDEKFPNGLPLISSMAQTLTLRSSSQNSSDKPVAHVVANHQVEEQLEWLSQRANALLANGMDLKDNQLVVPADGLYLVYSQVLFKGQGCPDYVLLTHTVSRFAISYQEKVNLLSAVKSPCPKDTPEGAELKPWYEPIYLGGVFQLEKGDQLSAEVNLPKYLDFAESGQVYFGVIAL
In the case of `CCCCn1cnc(CC(c2c(O)c3ccccc3oc2=O)c2c(O)c3ccccc3oc2=O)c1Cl`, the IC50 is reported as 16.5 µM.
